Published values of several laboratories.
Each line is one published result; the experiments were not run side by side.
Target: Eukaryotic translation initiation factor 2-alpha kinase 1 (EIF2AK1, Homo sapiens, UniProt Q9BQI3)

SMILES | test | conditions | remaining binding
C[C@@H](c1ccc(-n2cnc3c(N)ncnc32)cc1)N1CCc2nn(C)c(Cc3ccccc3)c2C1=O | binding, competition with immobilised ligand | 0.1 µM | 66%
C=CC(=O)N1CCC(C(=O)NCC(=O)N2CCN(c3nc(-c4cnc(N)nc4C(F)F)nc(N4CCOCC4)n3)CC2)CC1 | binding, competition with immobilised ligand | 1 µM | 94%
CN(C)c1nccc(-c2cnn3ncccc23)n1 | binding | 1 µM | 100%
CNC(=O)[C@@H]1CC[C@@H](n2c(-c3ccc4cnccc4c3)nc3ccc(C(=O)NCc4cccc(C(N)=O)c4)cc32)C1 | binding, competition with immobilised ligand | 1 µM | 100%
Cc1nc(N2CC[C@@H](O)C2)ncc1-c1cc(C(F)(F)F)cc2[nH]ncc12 | binding, competition with immobilised ligand | 1 µM | 98%
O=C(c1ccc(Nc2ncc(Cl)c(-c3cc4ccccc4s3)n2)cc1)N1CCC(N2CCCC2)CC1 | binding, competition with immobilised ligand | 1 µM | 90%
Cc1cnn2ncc(-c3ccnc(N(C)C)n3)c2c1 | binding | 1 µM | 84%
O=C(c1ccc(Nc2ncc(Cl)c(-c3ccc(Cl)s3)n2)cc1)N1CCC(N2CCCC2)CC1 | binding, competition with immobilised ligand | 1 µM | 86%
F[C@@H]1CCN(c2nccc(-c3cnn4ncccc34)n2)C1 | binding | 1 µM | 100%
Cc1cnc(Nc2ccc(C(=O)N3CCC(N4CCCC4)CC3)cc2)nc1-c1cc2ccccc2s1 | binding, competition with immobilised ligand | 1 µM | 100%
CS(=O)(=O)c1cc(C2(NC(=O)c3cncc4c3cnn4-c3ccc(F)cc3)CC2)ccn1 | cell-free assay, competition with immobilised ligand | 1 µM | 73%
O=C(NCC1CCOCC1)c1n[nH]cc1NC(=O)c1c(F)cccc1F | binding, competition with immobilised ligand | 1 µM | 87%
O=C(NCc1ncc(C(F)(F)F)cc1Cl)c1ccc2c(c1)C1(CCS(=O)(=O)CC1)[C@H](C1CC1)N2S(=O)(=O)c1ccc(F)cc1 | cell-free assay, competition with immobilised ligand | 1 µM | 86%
CN(CCCC(F)(F)F)c1nccc(-c2cnn3ncccc23)n1 | binding | 1 µM | 100%
FC(F)(F)c1ccc2c(c1)nc(-c1cccnc1)n2C1CC1 | cell-free assay, competition with immobilised ligand | 1 µM | 100%
CN(C)c1nccc(-c2cnc3ncccn23)n1 | binding | 1 µM | 69%
Nc1cnc(N2CCc3cc(S(=O)(=O)Nc4c(F)cc(Cl)cc4F)cc(N4CCCC4=O)c32)nc1 | cell-free assay, competition with immobilised ligand | 1 µM | 94%
C[C@H]1CCN(c2nccc(-c3cnn4ncccc34)n2)C1 | binding | 1 µM | 73%
C[C@H](c1ccc(F)cc1)N(Cc1cccc(C(=O)O)c1)C(=O)c1cnc2ccccc2c1 | cell-free assay, competition with immobilised ligand | 1 µM | 84%
CCN1CCN(Cc2ccc(C(=O)Nc3ccc(C)c(Oc4ccc5c(c4)CC(=O)N5)c3)cc2C(F)(F)F)CC1 | binding, competition with immobilised ligand | 1 µM | 100%
CO[C@@H](C)c1c(Nc2ccc([C@H](N(C)C(=O)C3CCS(=O)(=O)CC3)C(F)(F)F)cc2)cnc2cc(Cl)nn12 | cell-free assay, competition with immobilised ligand | 1 µM | 100%
FC(F)(F)Oc1cccc(-c2cnc3ccc(-c4ccncc4)nn23)c1 | cell-free assay, competition with immobilised ligand | 5 µM | 88%
